Assay results reported in ChEMBL document CHEMBL1153346, “Structure-activity study of pentamidine analogues as antiprotozoal agents” (J Med Chem, 2009).
The source made the active and inactive calls. The rule behind the calls is not given here.

Assays:
Plasmodium falciparum = test: Antiprotozoal activity after 48 hrs against chloroquine-resistant Plasmodium falciparum K1 infected erythrocytes by [3H]hypoxanthine uptake; type: functional, organism-based
Summary of the method: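 Erythrocytic stages in infected human red cells (hematocrit 1.25%, parasitemia 0.3%) in supplemented RPMI 1640 with Albumax II. Serial dilutions incubated at 37 °C in 93% N2/4% CO2/3% O2. [3H]-hypoxanthine (0.5 µCi/well) added at 48 h, then 24 h more. Incorporation counted by scintillation. IC50 from sigmoidal curves; two independent runs in duplicate.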

[1] = system: Trypanosoma brucei rhodesiense; test: Antitrypanosomal activity against Trypanosoma brucei rhodesiense STIB900 trypomastigotes infected in NMRI mouse assessed as mouse survival at 5 mg/kg, ip administered from day 3 to day 6 postinfection; type: functional; details: route intraperitoneal
Summary of the method: (§1)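 STIB900 acute mouse model. Dosing was intraperitoneal, daily for four days, in DMSO diluted with water to 10% final DMSO. An infected untreated control group was kept. Tail blood was checked for parasitemia to day 60, and deaths were recorded to give mean survival days. Mice surviving and aparasitemic at day 60 counted as cured.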

Leishmania donovani = test: Antiprotozoal activity against Leishmania donovani MHOM/SD/62/1S-CL2D axenic amastigotes after 72 hrs; type: functional, organism-based
Summary of the method: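 L. donovani axenic amastigotes, adapted from promastigotes and grown in amastigote medium at 37 °C. 6 × 10⁴ parasites per well with 2-fold compound dilutions (DMSO ≤1%), incubated 72 h at 37 °C in humidified 5% CO₂. Growth read by tetrazolium (CellTiter) absorbance at 490 nm. IC50 from a four-parameter dose-response fit. Average of duplicate determinations.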

[2] = Selectivity index, ratio of IC50 for rat L6 cells to IC50 for chloroquine-resistant Plasmodium falciparum K1; type: toxicity, cell-based; details: read-out: Ratio IC50
Summary of the method: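 Ratio of L6 IC50 to K1 IC50. L6 cells: Alamar blue assay after 70 h, 37 °C. K1: [3H]-hypoxanthine incorporation in infected red cells over 48 + 24 h at 37 °C under low O2. IC50s from sigmoidal curves, two independent runs in duplicate.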

[3] = Selectivity index, ratio of IC50 for rat L6 cells to IC50 for Leishmania donovani MHOM/SD/62/1S-CL2D axenic amastigotes; type: toxicity, cell-based; details: read-out: Ratio IC50
Summary of the method: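 Amastigotes: 6 × 10⁴ parasites/well with 2-fold dilutions, 72 h at 37 °C in 5% CO2. Growth read by tetrazolium CellTiter absorbance at 490 nm; IC50 from a four-parameter dose-response fit.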

[4] = system: Trypanosoma brucei rhodesiense; test: Antitrypanosomal activity against Trypanosoma brucei rhodesiense STIB900 trypomastigotes infected in NMRI mouse assessed as survival and aparasitemic condition at 5 mg/kg, ip administered from day 3 to day 6 postinfection measured after 60 days postinfection; type: functional, organism-based; design: dose 5 mg/kg
Summary of the method: (§2)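 STIB900 acute mouse model with 4 mice per group. Compound in DMSO diluted with water to a final 10% DMSO, given intraperitoneally once daily for four days. An infected, untreated control group was included. Tail blood checked for parasitemia until day 60. Mice alive and aparasitemic at day 60 counted as cured; deaths recorded for mean survival time.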

[5] = Selectivity index, ratio of IC50 for rat L6 cells to IC50 for Trypanosoma brucei rhodesiense STIB900 trypomastigotes; type: toxicity, cell-based; details: read-out: Ratio IC50
Summary of the method: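 Ratio of L6 IC50 to STIB900 IC50. L6 cells: 4000/well in RPMI 1640 with 10% FBS, 70 h at 37 °C. Bloodstream forms: 2000/well in supplemented MEM with 15% horse serum, 70 h at 37 °C. Both read by Alamar blue fluorescence; IC50s from sigmoidal curves, two independent runs in duplicate.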

[6] = system: Trypanosoma brucei rhodesiense; test: Antiprotozoal activity against Trypanosoma brucei rhodesiense STIB900 trypomastigotes after 70 hrs by alamar blue assay; type: functional, organism-based
Summary of the method: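 Bloodstream forms, 2000 per well, in MEM with Earle's salts plus 0.2 mM 2-mercaptoethanol, 1 mM pyruvate, 0.5 mM hypoxanthine and 15% heat-inactivated horse serum. Exposed to serial dilutions (DMSO ≤1%) for 70 h at 37 °C in 5% CO₂. Resazurin then added for a further 2-6 h. IC50 from sigmoidal curves; two independent runs in duplicate.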

L6 = test: Cytotoxicity against rat L6 cells after 70 hrs by alamar blue assay; type: cell-based; details: L6, 70 h
Summary of the method: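 L6 rat myoblasts, 4000 per well, in RPMI 1640 with 2 mM L-glutamine, HEPES, NaHCO₃ and 10% FBS. Exposed to serial dilutions (DMSO ≤1%) for 70 h at 37 °C in humidified 5% CO₂. Resazurin then added for 2-3 h; fluorescence read at ex 536/em 588 nm. IC50 from sigmoidal curves; two independent runs in duplicate.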

[7] = system: Trypanosoma brucei rhodesiense; test: Antitrypanosomal activity against Trypanosoma brucei rhodesiense STIB900 trypomastigotes infected in NMRI mouse assessed as mouse survival at 20 mg/kg, ip administered from day 3 to day 6 postinfection; type: functional; details: route intraperitoneal; summary of the method: as §1
[8] = system: Trypanosoma brucei rhodesiense; test: Antitrypanosomal activity against Trypanosoma brucei rhodesiense STIB900 trypomastigotes infected in NMRI mouse assessed as mouse survival at 10 mg/kg, ip administered from day 3 to day 6 postinfection; type: functional; details: route intraperitoneal; summary of the method: as §1
[9] = system: Trypanosoma brucei rhodesiense; test: Antitrypanosomal activity against Trypanosoma brucei rhodesiense STIB900 trypomastigotes infected in NMRI mouse assessed as survival and aparasitemic condition at 10 mg/kg, ip administered from day 3 to day 6 postinfection measured after 60 days postinfection; type: functional, organism-based; design: dose 10 mg/kg; summary of the method: as §2
Mus musculus = test: Toxicity in NMRI mouse infected with Trypanosoma brucei rhodesiense STIB900 trypomastigotes at 20 mg/kg, ip administered from day 3 to day 6 postinfection; type: organism-based; design: dose 20 mg/kg, route intraperitoneal; details: in vivo
[10] = system: Trypanosoma brucei rhodesiense; test: Antitrypanosomal activity against Trypanosoma brucei rhodesiense STIB900 trypomastigotes infected in NMRI mouse assessed as survival and aparasitemic condition at 20 mg/kg, ip administered from day 3 to day 6 postinfection measured after 60 days postinfection; type: functional, organism-based; design: dose 20 mg/kg; summary of the method: as §2
[11] = system: Trypanosoma brucei rhodesiense; test: Antitrypanosomal activity against Trypanosoma brucei rhodesiense STIB900 trypomastigotes infected in NMRI mouse assessed as survival and aparasitemic condition at 2 mg/kg, ip administered from day 3 to day 6 postinfection measured after 60 days postinfection; type: functional, organism-based; design: dose 2 mg/kg
[12] = system: Trypanosoma brucei rhodesiense; test: Antitrypanosomal activity against Trypanosoma brucei rhodesiense STIB900 trypomastigotes infected in NMRI mouse assessed as mouse survival at 1 mg/kg, ip administered from day 3 to day 6 postinfection; type: functional; details: route intraperitoneal
[13] = system: Trypanosoma brucei rhodesiense; test: Antitrypanosomal activity against Trypanosoma brucei rhodesiense STIB900 trypomastigotes infected in NMRI mouse assessed as mouse survival at 2 mg/kg, ip administered from day 3 to day 6 postinfection; type: functional; details: route intraperitoneal
[14] = system: Trypanosoma brucei rhodesiense; test: Antitrypanosomal activity against Trypanosoma brucei rhodesiense STIB900 trypomastigotes infected in NMRI mouse assessed as mouse survival at 8 mg/kg, ip administered from day 3 to day 6 postinfection; type: functional; details: route intraperitoneal
[15] = system: Trypanosoma brucei rhodesiense; test: Antitrypanosomal activity against Trypanosoma brucei rhodesiense STIB900 trypomastigotes infected in NMRI mouse assessed as survival and aparasitemic condition at 8 mg/kg, ip administered from day 3 to day 6 postinfection measured after 60 days postinfection; type: functional, organism-based; design: dose 8 mg/kg

| SMILES | IC50 (Plasmodium falciparum) | Survival [1] | IC50 (Leishmania donovani) | selectivity ratio [2] | selectivity ratio [3] | Activity [4] | selectivity ratio [5] | IC50 [6] | IC50 (L6) | Survival [7] | Survival [8] | Activity [9] | Activity (Mus musculus) | Activity [10] | Activity [11] | Survival [12] | Survival [13] | Survival [14] | Activity [15] |
| --- | --- | --- | --- | --- | --- | --- | --- | --- | --- | --- | --- | --- | --- | --- | --- | --- | --- | --- | --- |
| Cl.Cl.N=C(N)c1ccc(OCCCOc2ccc(C(=N)N)cc2Br)c(Br)c1 | 16 nM | 13 days | 1170 nM | 400 | 5 | inactive | 337 | 19 nM | 6400 nM |  |  |  |  |  |  |  |  |  |  |
| Cl.Cl.N=C(N)c1ccc(SCCCCCSc2ccc(C(=N)N)cc2)cc1 | 19 nM | 32.3 days | 1270 nM | 411 | 6 | inactive | 1560 | 5 nM | 7800 nM |  |  |  |  |  |  |  |  |  |  |
| Cl.Cl.c1cc(C2=NCCN2)ccc1OCCCOc1ccc(C2=NCCN2)cc1 | 10 nM |  | 2880 nM | 7530 | 26 |  | 685 | 110 nM | 75300 nM | >51 days | 22.8 days | inactive |  |  |  |  |  |  |  |
| CCOC(=O)c1cc(C(=N)NC(C)C)ccc1OCCCCCOc1ccc(C(=N)NC(C)C)cc1C(=O)OCC.Cl.Cl | 13 nM |  | 55900 nM | > 10800 | 2 |  | > 2740 | 51 nM | > 140000 nM | 5.5 days |  |  | Toxic | inactive |  |  |  |  |  |
| COc1cc(C(=N)N)ccc1OCCCCCOc1ccc(C(=N)N)cc1OC.Cl.Cl | 21 nM | 26 days | 24000 nM | 7710 | 7 | inactive | 16200 | 10 nM | 162000 nM |  |  |  |  |  |  |  |  |  |  |
| CC(C)NC(=N)c1ccc(NCCCCCNc2ccc(C(=N)NC(C)C)cc2)cc1.Cl | 2 nM | 18 days | 5750 nM | 62500 | 22 | inactive | 2500 | 50 nM | 125000 nM |  |  |  |  |  |  |  |  |  |  |
| Cl.Cl.N=C(N)c1cccc(OCCCCOc2cccc(C(=N)N)c2)c1 | 21 nM |  | 4460 nM | 762 | 4 |  | 286 | 56 nM | 16000 nM | >43 days | 20 days | inactive |  |  |  |  |  |  |  |
| COc1cc(C2=NCCN2)ccc1OCCCCCOc1ccc(C2=NCCN2)cc1OC.Cl.Cl | 19 nM |  | 36300 nM | > 8320 | > 4 |  | > 3950 | 40 nM | > 158000 nM |  | >31.8 days | inactive |  |  |  |  |  |  |  |
| Cl.Cl.Cl.Cl.N=C(N)c1ccc(OCCCCOc2ccc(C(=N)N)cc2Cl)c(Cl)c1 | 19 nM |  | 2130 nM | 574 | 5 |  | 260 | 42 nM | 10900 nM | >41.5 days | 22 days | inactive |  |  |  |  |  |  |  |
| Cl.Cl.c1cc(C2=NCCN2)ccc1OCCCCOc1ccc(C2=NCCN2)cc1 | 31 nM | 7.8 days | 3060 nM | 2020 | 20 | inactive | 257 | 244 nM | 62700 nM | >41.5 days |  |  |  |  |  |  |  |  |  |
| Cl.Cl.Cl.Cl.N=C(N)c1ccc(OCCCOc2ccc(C(=N)N)cc2Cl)c(Cl)c1 | 19 nM | >60 days | 1560 nM | 1300 | 16 | Active | 6200 | 4 nM | 24800 nM |  |  |  |  |  |  |  |  |  |  |
| Nc1nc(N)nc(Nc2ccc([As]3SCC(CO)S3)cc2)n1 (stereo unspecified) [MELARSOPROL] |  |  |  |  |  |  |  |  |  |  |  |  |  |  | Active | >51.5 days | >60 days | >60 days | Active |
| Cl.Cl.c1cc(C2=NCCN2)ccc1NCCCCCNc1ccc(C2=NCCN2)cc1 | 1 nM | >60 days | 254 nM | 34500 | 136 | Active | 34500 | 1 nM | 34500 nM |  |  |  |  |  |  |  |  |  |  |
| COc1cc(C(=N)N)ccc1OCCCCOc1ccc(C(=N)N)cc1OC.Cl.Cl | 44 nM |  | 38100 nM | > 4250 | > 5 |  | > 693 | 270 nM | > 187000 nM |  | 17.5 days | inactive |  |  |  |  |  |  |  |
| COc1cc(C2=NCCN2)ccc1OCCCCOc1ccc(C2=NCCN2)cc1OC.Cl.Cl | 20 nM |  | 38900 nM | > 8200 | > 4 |  | > 2410 | 68 nM | > 164000 nM |  | 18.3 days | inactive |  |  |  |  |  |  |  |
